Experimental data from different studies.
Compare with care: the assays were run in different laboratories. ≈ marks a conversion by molar mass, not a printed value.
Organism: Candida albicans

SMILES	read-out	technique	strain	tested at	time	quantity	result
COc1ccc(N=Nc2c(N)nn3c(-c4ccco4)cc(-c4ccc(OCc5ccccc5)cc4)nc23)cc1	microbial killing	broth dilution	ATCC10231			MFC	62.5 µg/mL (≈ 121 µM)
C[C@@H]1[C@H](O)[C@@H](C)/C=C/C=C/C=C/C=C/C=C/C=C/C=C/[C@H](O[C@@H]2O[C@H](C)[C@@H](O)[C@H](N)[C@@H]2O)C[C@@H]2O[C@](O)(C[C@@H](O)C[C@@H](O)[C@H](O)CC[C@@H](O)C[C@@H](O)CC(=O)O[C@H]1C)C[C@H](O)[C@H]2C(=O)O	microbial growth	well diffusion		20 µg/mL		inhibition zone	4 mm
COc1ccc(N=Nc2c(N)nn3c(-c4ccc(C)cc4)cc(-c4ccc(OCc5ccccc5)cc4)nc23)cc1	microbial killing	broth dilution	ATCC10231			MFC	125 µg/mL (≈ 231 µM)
C=CC(=O)ON=C1C=CC(=C(C#N)c2ccccc2)C=C1	microbial killing	broth dilution	ATCC10231		48 h	MFC	4 µg/mL (≈ 14.5 µM)
CCS(=O)(=O)Oc1ccc(C=NNC(=O)CSc2nc3c(C)cccc3c(=O)n2-c2ccccc2)cc1	microbial growth	well diffusion		20 µg/mL		inhibition zone	3 mm
CC(=O)ON=C1C=CC(=C(C#N)c2ccccc2)C=C1	microbial killing	broth dilution	ATCC10231		48 h	MFC	4 µg/mL (≈ 15.1 µM)
Nc1nn2c(-c3ccc(Cl)cc3Cl)cc(-c3ccc(OCc4ccccc4)cc3)nc2c1N=Nc1ccc(F)cc1	microbial killing	broth dilution	ATCC10231			MFC	125 µg/mL (≈ 214 µM)
C[C@@H]1[C@H](O)[C@@H](C)/C=C/C=C/C=C/C=C/C=C/C=C/C=C/[C@H](O[C@@H]2O[C@H](C)[C@@H](O)[C@H](N)[C@@H]2O)C[C@@H]2O[C@](O)(C[C@@H](O)C[C@@H](O)[C@H](O)CC[C@@H](O)C[C@@H](O)CC(=O)O[C@H]1C)C[C@H](O)[C@H]2C(=O)O	microbial growth	broth dilution	SP3902		48 h	MIC	< 0.25 µM
Nc1ccc(S(=O)(=O)Nc2ncccn2)cc1	microbial growth	well diffusion		20 µg/mL		inhibition zone	3 mm
CC(=O)N1CCN(c2ccc(OCC3COC(Cn4ccnc4)(c4ccc(Cl)cc4Cl)O3)cc2)CC1 (stereo not shown)	microbial growth	broth dilution	17546		48 h	MIC	1 µM (≈ 0.531 µg/mL)
CCCS(=O)(=O)Oc1ccc(C=NNC(=O)CSc2nc3c(C)cccc3c(=O)n2-c2ccccc2)cc1OC	microbial growth	well diffusion		20 µg/mL		inhibition zone	4 mm
OC(Cn1cncn1)(Cn1cncn1)c1ccc(F)cc1F	microbial growth	broth dilution	SP3876		48 h	MIC	16 µM (≈ 4.9 µg/mL)
C#CCON=C1C=CC(=C(C#N)c2ccccc2)C=C1	microbial killing	broth dilution	ATCC10231		48 h	MFC	32 µg/mL (≈ 123 µM)
